Data taken from ChEMBL document CHEMBL3286203, “Reactive oxygen species (ROS) inducible DNA cross-linking agents and their effect on cancer cells and normal lymphocytes” (J Med Chem, 2014).
Active and inactive are the calls of the source. No cut-off for these calls is given here.

Tests used:
[1] = Cytotoxicity against human OVCAR8 cells after 48 hrs by SRB assay; type: functional; conditions: OVCAR-8, 48 h
Outline: (§1)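 GI50 from the NCI Developmental Therapeutics Program in vitro human tumor cell screen. Cell lines were maintained in RPMI 1640 with 5% fetal bovine serum and 2 mM L-glutamine. They were seeded at 5000–40 000 cells/well, depending on each line's doubling time, then exposed to drug for 48 h at 37 °C, 5% CO2.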

NCI-H522 = experiment: Cytotoxicity against human NCI-H522 cells after 48 hrs by SRB assay; type: functional; conditions: NCI-H522, 48 h; outline: as §1
MOLT-4 = experiment: Cytotoxicity against human MOLT4 cells after 48 hrs by SRB assay; type: functional; conditions: MOLT-4, 48 h; outline: as §1
HOP-62 = experiment: Cytotoxicity against human HOP62 cells after 48 hrs by SRB assay; type: functional; conditions: HOP-62, 48 h
Outline: (§2)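 GI50 was determined in the NCI Developmental Therapeutics Program in vitro 60-line cancer screen. Tumour lines were maintained in RPMI 1640 containing 5% FBS and 2 mM L-glutamine. Cells were inoculated at 5000–40 000 cells/well according to each line's doubling time before drug exposure.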

KM12 = experiment: Cytotoxicity against human KM12 cells after 48 hrs by SRB assay; type: functional; conditions: KM12, 48 h; outline: as §2
MCF7 = experiment: Cytotoxicity against human MCF7 cells after 48 hrs by SRB assay; type: functional; conditions: MCF7, 48 h; outline: as §2
MDA-MB-435 = experiment: Cytotoxicity against human MDA-MB-435 cells after 48 hrs by SRB assay; type: functional; conditions: MDA-MB-435, 48 h; outline: as §1
SK-MEL-5 = experiment: Cytotoxicity against human SK-MEL-5 cells after 48 hrs by SRB assay; type: functional; conditions: SK-MEL-5, 48 h; outline: as §1
HL-60(TB) = experiment: Cytotoxicity against human HL-60(TB) cells after 48 hrs by SRB assay; type: functional; conditions: HL-60, 48 h; outline: as §2
NCI-H322M = experiment: Cytotoxicity against human NCI-H322M cells after 48 hrs by SRB assay; type: functional; outline: as §1
COLO 205 = experiment: Cytotoxicity against human COLO205 cells after 48 hrs by SRB assay; type: functional; conditions: COLO 205, 48 h; outline: as §2
[2] = Induction of [32P]-labeled 49-mer oligonucleotide duplex DNA 12 interstrand cross-linking (unknown origin) at purine nucleotide site using compound radiolabeled at 5' of 12b in phosphate buffer at pH 7 at 90 degC after 30 mins by PAGE
[3] = Cytotoxicity against human NCI-ADR-RES cells after 48 hrs by SRB assay; type: functional; outline: as §1
RXF 393 = experiment: Cytotoxicity against human RXF393 cells after 48 hrs by SRB assay; type: functional; conditions: RXF 393, 48 h; outline: as §1
NCI-H23 = experiment: Cytotoxicity against human NCI-H23 cells after 48 hrs by SRB assay; type: functional; conditions: NCI-H23, 48 h; outline: as §1
786-0 = experiment: Cytotoxicity against human 786-0 cells after 48 hrs by SRB assay; type: functional; conditions: 786-0, 48 h; outline: as §2
SR = experiment: Cytotoxicity against human SR cells after 48 hrs by SRB assay; type: functional
Outline: (§3)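 GI50 from the NCI-60 DTP human tumour line screen. Lines grown in RPMI 1640 with 5% fetal bovine serum and 2 mM L-glutamine, plated at 5000–40 000 cells/well according to doubling time. Incubated 48 h at 37 °C, 5% CO2.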

SNB-75 = experiment: Cytotoxicity against human SNB75 cells after 48 hrs by SRB assay; type: functional; conditions: SNB-75, 48 h; outline: as §3
HCC 2998 = experiment: Cytotoxicity against human HCC2998 cells after 48 hrs by SRB assay; type: functional; conditions: HCC 2998, 48 h; outline: as §2
[4] = Induction of [32P]-labeled 49-mer oligonucleotide duplex DNA 12 with GNC sequence at terminus (unknown origin) interstrand cross-linking at 50 uM after 16 hrs by PAGE in presence of H2O2
Outline: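 32P-labelled 12a (1.0 μM) annealed with 1.5 equiv of 12b in 10 mM potassium phosphate pH 7 / 100 mM NaCl (65 °C for 3 min, then slow cooling). Duplex incubated with compound (final 1 μM–5 mM), with or without H2O2, in NaCl and potassium phosphate pH 8 at room temperature for 16 h. Quenched in formamide; 20% denaturing PAGE.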

K562 = experiment: Cytotoxicity against human K562 cells after 48 hrs by SRB assay; type: functional; conditions: K562, 48 h; outline: as §2
A498 = experiment: Cytotoxicity against human A498 cells after 48 hrs by SRB assay; type: functional; conditions: A498, 48 h; outline: as §2
SW-620 = experiment: Cytotoxicity against human SW620 cells after 48 hrs by SRB assay; type: functional; conditions: SW-620, 48 h; outline: as §3
Malme-3M = experiment: Cytotoxicity against human MALME-3M cells after 48 hrs by SRB assay; type: functional; outline: as §2
[5] = Induction of [32P]-labeled 49-mer oligonucleotide duplex DNA 12 interstrand cross-linking (unknown origin) at purine nucleotide site using compound radiolabeled at 3' of 12a at 90 deg C after 30 mins by PAGE in presence of piperidine
NCI-H226 = experiment: Cytotoxicity against human NCI-H226 cells after 48 hrs by SRB assay; type: functional; conditions: NCI-H226, 48 h; outline: as §1
[6] = Cytotoxicity against human Hs578T cells after 48 hrs by SRB assay; type: functional; conditions: Hs-578T; outline: as §2
[7] = Cytotoxicity against human OVCAR4 cells after 48 hrs by SRB assay; type: functional; conditions: OVCAR-4, 48 h; outline: as §1
[8] = Cytotoxicity against human UO31 cells after 48 hrs by SRB assay; type: functional; conditions: UO-31, 48 h; outline: as §3
MDA-MB-468 = experiment: Cytotoxicity against human MDA-MB-468 cells after 48 hrs by SRB assay; type: functional; conditions: MDA-MB-468, 48 h; outline: as §1
[9] = Cytotoxicity against human OVCAR5 cells after 48 hrs by SRB assay; type: functional; conditions: OVCAR-5, 48 h; outline: as §1
MDA-MB-231 = experiment: Cytotoxicity against human MDA-MB-231 cells after 48 hrs by SRB assay; type: functional; conditions: MDA-MB-231, 48 h; outline: as §1
[10] = Cytotoxicity against human HCT15 cells after 48 hrs by SRB assay; type: functional; conditions: HCT-15, 48 h; outline: as §2
[11] = Induction of [32P]-labeled 49-mer oligonucleotide duplex DNA 12 interstrand cross-linking (unknown origin) at purine nucleotide site using compound radiolabeled at 5' of 12a in phosphate buffer at pH 7 at 90 degC after 30 mins by PAGE
Outline: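 Cross-linked duplex, with strand 12a 32P-labelled at the 5′ end, heated at 90 °C either in phosphate buffer pH 7.0 or in 1.0 M piperidine. Cleavage sites were assigned by denaturing PAGE against G + A sequencing and Fe·EDTA markers.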

HT-29 = experiment: Cytotoxicity against human HT-29 cells after 48 hrs by SRB assay; type: functional; conditions: HT-29, 48 h; outline: as §2
M14 = experiment: Cytotoxicity against human M14 cells after 48 hrs by SRB assay; type: functional; conditions: M14, 48 h; outline: as §2
NCI-H460 = experiment: Cytotoxicity against human NCI-H460 cells after 48 hrs by SRB assay; type: functional; conditions: NCI-H460, 48 h; outline: as §1
DU-145 = experiment: Cytotoxicity against human DU145 cells after 48 hrs by SRB assay; type: functional; conditions: DU-145, 48 h; outline: as §2
RPMI-8226 = experiment: Cytotoxicity against human RPMI8226 cells after 48 hrs by SRB assay; type: functional; conditions: RPMI-8226, 48 h; outline: as §1

SMILES | GI50 [1] [µM] | GI50 (NCI-H522) [µM] | GI50 (MOLT-4) [µM] | GI50 (HOP-62) [µM] | GI50 (KM12) [µM] | GI50 (MCF7) [µM] | GI50 (MDA-MB-435) [µM] | GI50 (SK-MEL-5) [µM] | GI50 (HL-60(TB)) [µM] | GI50 (NCI-H322M) [µM] | GI50 (COLO 205) [µM] | Activity [2] | GI50 [3] [µM] | GI50 (RXF 393) [µM] | GI50 (NCI-H23) [µM] | GI50 (786-0) [µM] | GI50 (SR) [nM] | Activity [4] [%] | Activity [5] | Activity [11] | other results
CC1(C)OB(c2ccc(N(CCCl)CCOS(C)(=O)=O)cc2)OC1(C)C | 8.2 | 5.99 | 3.74 | 8.85 | 25.8 | 4.44 | 15.3 | 12.8 | 3.88 | 28.2 | 11 | Active | 6.52 | 5.71 | 4.7 | 6.55 | 630 | 3 | Active | Active | GI50 (SNB-75): 5.85 µM; GI50 (HCC 2998): 14.6 µM; GI50 (K562): 19 µM; GI50 (A498): 8.59 µM; GI50 (SW-620): 11.9 µM; GI50 (Malme-3M): 14 µM; GI50 (NCI-H226): 10.4 µM; GI50 [6]: 24.1 µM; GI50 [7]: 13.9 µM; GI50 [8]: 6.18 µM; GI50 (MDA-MB-468): 1070 nM; GI50 [9]: 22.9 µM; GI50 (MDA-MB-231): 22.1 µM; GI50 [10]: 13.5 µM; GI50 (HT-29): 14.6 µM; GI50 (M14): 5.68 µM; GI50 (NCI-H460): 490 nM; GI50 (DU-145): 4.52 µM; GI50 (RPMI-8226): 14.7 µM
CC1(C)OB(c2ccc(N(CCBr)CCOS(C)(=O)=O)cc2)OC1(C)C |  |  |  |  |  |  |  |  |  |  |  | Active |  |  |  |  |  | 3 | Active | Active | 
CC1(C)OB(c2ccc(N(CCBr)CCBr)cc2)OC1(C)C |  |  |  |  |  |  |  |  |  |  |  | Active |  |  |  |  |  | 3 | Active | Active | 
CC1(C)OB(c2ccc(N(CCCl)CCBr)cc2)OC1(C)C | 11.9 | 11.7 | 3.69 | 10.9 | 31.3 | 5.03 | 16.5 | 13.7 | 5.11 | 32.5 | 11.4 | Active | 6.69 | 10.4 | 5.38 | 8.95 | 660 | 3 | Active | Active | GI50 (SNB-75): 10.7 µM; GI50 (HCC 2998): 24 µM; GI50 (K562): 22.6 µM; GI50 (A498): 5.87 µM; GI50 (SW-620): 13.9 µM; GI50 (Malme-3M): 18.4 µM; GI50 (NCI-H226): 11.9 µM; GI50 [6]: 27.4 µM; GI50 [7]: 14.4 µM; GI50 [8]: 6.51 µM; GI50 (MDA-MB-468): 1490 nM; GI50 [9]: 25.9 µM; GI50 (MDA-MB-231): 22.8 µM; GI50 [10]: 17.1 µM; GI50 (HT-29): 18.8 µM; GI50 (M14): 7.86 µM; GI50 (NCI-H460): 420 nM; GI50 (DU-145): 6.69 µM; GI50 (RPMI-8226): 19.4 µM
CC1(C)OB(c2ccc(N(CCCl)CCCl)cc2)OC1(C)C | 7.83 | 6.59 | 3.48 | 10.9 | 14.9 | 4.12 | 14.2 | 14.5 | 4.66 | 14.7 | 11.6 | Active | 5.33 | 10.3 | 4.57 | 5.35 | 630 | 3 | Active | Active | GI50 (SNB-75): 7.98 µM; GI50 (HCC 2998): 14.9 µM; GI50 (K562): 17.2 µM; GI50 (A498): 2.81 µM; GI50 (SW-620): 11.3 µM; GI50 (Malme-3M): 17.5 µM; GI50 (NCI-H226): 12.9 µM; GI50 [6]: 26.2 µM; GI50 [7]: 17.4 µM; GI50 [8]: 5.78 µM; GI50 (MDA-MB-468): 1600 nM; GI50 [9]: 21.6 µM; GI50 (MDA-MB-231): 16.5 µM; GI50 [10]: 13.2 µM; GI50 (HT-29): 13.8 µM; GI50 (M14): 5.1 µM; GI50 (NCI-H460): 330 nM; GI50 (DU-145): 4.25 µM; GI50 (RPMI-8226): 10.9 µM
